From ChEMBL document CHEMBL5678805, “Intermittent administration of MEK inhibitor GDC-0973 plus PI3K inhibitor GDC-0941 triggers robust apoptosis and tumor growth inhibition” (Cancer Res, 2012)
Active and inactive are the calls of the source. No cut-off for these calls is given here.

What was measured:
[1] = target: Tyrosine-protein kinase ABL1 (Homo sapiens, UniProt P00519); assay: Inhibition of Abl (unknown origin)
[2] = target: Cyclin-dependent kinase 2/cyclin E1 (Homo sapiens, UniProt P24941); assay: Inhibition of CDK2/cyclinE (unknown origin); format: protein-complex assay
[3] = target: Mitogen-activated protein kinase 3 (Homo sapiens, UniProt P27361); assay: Inhibition of ERK1 (unknown origin)
Sequence of Mitogen-activated protein kinase 3 (P27361 whole entry): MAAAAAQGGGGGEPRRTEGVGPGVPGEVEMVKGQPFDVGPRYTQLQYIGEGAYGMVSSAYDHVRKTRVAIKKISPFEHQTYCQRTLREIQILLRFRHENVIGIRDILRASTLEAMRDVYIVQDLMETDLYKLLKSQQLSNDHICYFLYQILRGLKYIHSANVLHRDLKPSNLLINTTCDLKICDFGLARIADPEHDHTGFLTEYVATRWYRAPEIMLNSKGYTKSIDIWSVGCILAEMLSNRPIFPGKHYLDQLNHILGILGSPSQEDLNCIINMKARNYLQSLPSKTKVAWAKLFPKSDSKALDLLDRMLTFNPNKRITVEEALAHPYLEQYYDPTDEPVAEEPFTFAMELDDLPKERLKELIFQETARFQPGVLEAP

[4] = target: Macrophage colony-stimulating factor 1 receptor (Homo sapiens, UniProt P07333); assay: Inhibition of Fms (unknown origin)
Sequence of Macrophage colony-stimulating factor 1 receptor (P07333 whole entry): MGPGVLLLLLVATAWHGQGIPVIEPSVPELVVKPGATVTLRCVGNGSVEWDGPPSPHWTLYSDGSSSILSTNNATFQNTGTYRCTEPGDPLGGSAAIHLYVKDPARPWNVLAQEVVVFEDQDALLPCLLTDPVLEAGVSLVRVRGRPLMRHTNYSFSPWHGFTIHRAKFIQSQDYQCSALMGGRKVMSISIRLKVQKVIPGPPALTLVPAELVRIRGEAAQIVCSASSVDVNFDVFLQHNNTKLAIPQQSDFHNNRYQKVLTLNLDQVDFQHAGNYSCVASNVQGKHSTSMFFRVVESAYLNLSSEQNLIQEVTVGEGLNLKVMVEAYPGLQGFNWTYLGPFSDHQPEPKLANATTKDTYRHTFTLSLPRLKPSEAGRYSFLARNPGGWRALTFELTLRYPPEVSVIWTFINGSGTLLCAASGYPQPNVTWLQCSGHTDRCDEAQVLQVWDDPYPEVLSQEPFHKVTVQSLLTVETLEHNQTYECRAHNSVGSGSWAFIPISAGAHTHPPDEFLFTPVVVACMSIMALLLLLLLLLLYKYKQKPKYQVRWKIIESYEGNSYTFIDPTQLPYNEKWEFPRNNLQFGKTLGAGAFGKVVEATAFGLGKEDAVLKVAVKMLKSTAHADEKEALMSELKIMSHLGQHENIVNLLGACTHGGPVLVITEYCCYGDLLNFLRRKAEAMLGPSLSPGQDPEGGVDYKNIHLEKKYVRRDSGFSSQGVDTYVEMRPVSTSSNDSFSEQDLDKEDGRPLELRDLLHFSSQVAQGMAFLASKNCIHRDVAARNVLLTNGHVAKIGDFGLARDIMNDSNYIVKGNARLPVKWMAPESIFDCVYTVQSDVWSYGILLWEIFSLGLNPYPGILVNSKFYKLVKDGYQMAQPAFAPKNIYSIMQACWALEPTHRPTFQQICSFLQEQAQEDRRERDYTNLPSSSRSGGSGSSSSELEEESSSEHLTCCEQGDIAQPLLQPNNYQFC

[5] = target: Tyrosine-protein kinase Lyn (Homo sapiens, UniProt P07948); assay: Inhibition of Lyn (unknown origin)
Sequence of Tyrosine-protein kinase Lyn (P07948 whole entry): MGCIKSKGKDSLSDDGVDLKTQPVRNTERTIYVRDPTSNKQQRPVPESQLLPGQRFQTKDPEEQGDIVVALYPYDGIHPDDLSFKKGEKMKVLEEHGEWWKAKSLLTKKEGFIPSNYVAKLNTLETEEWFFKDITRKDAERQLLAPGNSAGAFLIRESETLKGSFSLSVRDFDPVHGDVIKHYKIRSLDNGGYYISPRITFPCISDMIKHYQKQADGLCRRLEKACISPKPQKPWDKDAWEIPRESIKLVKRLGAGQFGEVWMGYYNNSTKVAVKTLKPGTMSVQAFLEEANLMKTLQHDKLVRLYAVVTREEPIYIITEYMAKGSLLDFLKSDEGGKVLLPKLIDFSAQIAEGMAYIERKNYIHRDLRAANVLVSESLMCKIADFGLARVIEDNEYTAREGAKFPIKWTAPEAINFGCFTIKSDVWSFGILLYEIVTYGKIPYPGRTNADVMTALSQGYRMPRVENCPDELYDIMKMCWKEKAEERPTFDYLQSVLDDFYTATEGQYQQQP

[6] = target: Ribosomal protein S6 kinase alpha-5 (Homo sapiens, UniProt O75582); assay: Inhibition of MSK1 (unknown origin)
Sequence of Ribosomal protein S6 kinase alpha-5 (O75582 whole entry): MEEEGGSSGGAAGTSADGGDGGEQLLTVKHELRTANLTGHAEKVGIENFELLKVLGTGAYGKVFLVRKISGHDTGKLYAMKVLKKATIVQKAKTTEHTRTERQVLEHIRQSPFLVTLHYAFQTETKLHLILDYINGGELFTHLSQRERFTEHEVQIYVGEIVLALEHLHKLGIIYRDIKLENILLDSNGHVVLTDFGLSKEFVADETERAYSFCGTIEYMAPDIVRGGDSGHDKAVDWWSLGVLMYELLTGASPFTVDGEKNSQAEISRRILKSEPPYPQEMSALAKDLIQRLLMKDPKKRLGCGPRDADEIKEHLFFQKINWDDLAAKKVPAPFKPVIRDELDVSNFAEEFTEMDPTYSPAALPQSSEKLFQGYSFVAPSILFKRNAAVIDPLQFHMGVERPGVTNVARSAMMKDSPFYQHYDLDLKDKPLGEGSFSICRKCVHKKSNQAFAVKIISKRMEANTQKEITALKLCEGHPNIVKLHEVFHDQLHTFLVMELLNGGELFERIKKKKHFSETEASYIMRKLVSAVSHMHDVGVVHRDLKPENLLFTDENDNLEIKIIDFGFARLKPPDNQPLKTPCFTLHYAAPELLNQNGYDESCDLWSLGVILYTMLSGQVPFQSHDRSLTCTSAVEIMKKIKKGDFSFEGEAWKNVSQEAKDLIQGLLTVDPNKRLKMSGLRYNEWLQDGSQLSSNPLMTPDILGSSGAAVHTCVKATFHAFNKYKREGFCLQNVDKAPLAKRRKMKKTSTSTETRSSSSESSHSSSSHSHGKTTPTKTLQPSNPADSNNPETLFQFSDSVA

[7] = Antitumor activity against human MOLM16 cells harboring FLT3 T227M mutant xenografted in mouse assessed as tumor growth inhibition at 2.5 mg/kg, po; format: functional, MOLM-16; conditions: read-out: TGI
In short: (§1)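 Human tumor xenografts in mice were dosed orally at the indicated mg/kg. Tumor volume was measured with calipers as (L×W×W)/2. %TGI = 100 × [1 − (AUC treatment/d)/(AUC vehicle/d)], using the area under the fitted tumor-growth curve per day for each dose group relative to vehicle.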

[8] = Antitumor activity against human MOLM16 cells harboring FLT3 T227M mutant xenografted in mouse assessed as tumor growth inhibition at 5 mg/kg, po; format: functional, MOLM-16; conditions: read-out: TGI; in short: as §1
HCT-116 [9] = assay: Antitumor activity against human HCT-116 cells harboring KRAS G13D/PIK3CA […]/CTNNB1 S45del/CDKN2A G23fs mutant xenografted in mouse assessed as tumor growth inhibition at 2.5 mg/kg, po; format: functional; conditions: read-out: TGI
In short: (§2)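 Single-agent dose ranging in human tumor xenograft mice at 2.5, 5 or 10 mg/kg oral. Tumor volume was measured by caliper as (L×W×W)/2. %TGI = 100×[1 − AUC(treatment/d)/AUC(vehicle/d)] from the fitted growth curve per dose group, relative to vehicle.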

HCT-116 [10] = assay: Antitumor activity against human HCT-116 cells harboring KRAS G13D/PIK3CA […]/CTNNB1 S45del/CDKN2A G23fs mutant xenografted in mouse assessed as tumor growth inhibition at 5 mg/kg, po; format: functional; conditions: read-out: TGI; in short: as §2
[11] = Antitumor activity against human A2058-X1 cells harboring BRAF V600E/PTEN L112Q/V175/TP53 V274F mutant xenografted in mouse assessed as tumor growth inhibition at 10 mg/kg, po; format: functional; conditions: A2058-X1, read-out: TGI; in short: as §2
EBC-1 = assay: Antitumor activity against human EBC-1 cells harboring MET amp and EGFR G719S/L858R mutant xenografted in mouse assessed as tumor growth inhibition at 5 mg/kg, po; format: functional; conditions: read-out: TGI; in short: as §2
NCI-H460 = assay: Antitumor activity against human NCI-H460 cells harboring KRAS Q61H/PIK3CA E545K/LKB1 Q37/CDKN2A mutant xenografted in mouse assessed as tumor growth inhibition at 2.5 mg/kg, po; format: functional; conditions: read-out: TGI; in short: as §1
MIA PaCa-2 = assay: Antitumor activity against human MIA PaCa-2 cells harboring KRAS G12C/NOTCH1 L2458V mutant xenografted in mouse assessed as tumor growth inhibition at 10 mg/kg, po; format: functional; conditions: read-out: TGI; in short: as §2
A375.X1 = assay: Antitumor activity against human A375.X1 cells xenografted in mouse assessed as reduction in ERK phosphorylation at 1 to 10 mg/kg, po by Western blot analysis; format: functional, organism-based; conditions: dose 1-10 mg/kg, time 74-96 hrs, TDE = time-dependent effect
In short: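 A375.X1 xenograft mice were dosed orally at 1, 3, 5 or 10 mg/kg once daily for 3 days. Tumors were collected 2, 8 and 24 h after the last dose, pulverized frozen and resolved by 4–12% SDS-PAGE. p-ERK1/2 and t-ERK1/2 were measured by Western blot and quantified by band intensity, relative to vehicle-treated mice (0 h).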

888-mel [12] = assay: Antiproliferative activity against human 888-mel cells assessed reduction in cell viability incubated for 4 days in presence of 4-(2-(1H-indazol-4-yl)-6-((4-(methylsulfonyl)piperazin-1-yl)methyl)thieno[3,2-d]pyrimidin-4-yl)morpholine by celltiter-glo assay; format: functional; conditions: time 4 day
In short: (§3)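 4-day CellTiter-Glo viability read-out on melanoma lines, cells exposed to increasing concentrations of each inhibitor alone and in combination.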

MeWo = assay: Antiproliferative activity against human MeWo cells assessed reduction in cell viability incubated for 4 days in presence of 4-(2-(1H-indazol-4-yl)-6-((4-(methylsulfonyl)piperazin-1-yl)methyl)thieno[3,2-d]pyrimidin-4-yl)morpholine by celltiter-glo assay; format: functional; conditions: time 4 day; in short: as §3
888-mel [13] = assay: Inhibition of PI3K/MEK signaling pathway in human 888-mel cells assessed as decrease in AKT phosphorylation by incubated for 24 hrs by Western blot analysis; format: cell-based
DLD-1 [14] = assay: Antitumor activity against human DLD-1 cells xenografted in mouse assessed as tumor growth inhibition at 10 mg/kg, po administered every third day for 21 days in presence of 4-(2-(1H-indazol-4-yl)-6-((4-(methylsulfonyl)piperazin-1-yl)methyl)thieno[3,2-d]pyrimidin-4-yl)morpholine; format: functional; conditions: DLD-1, 504 h, time 21 day, read-out: TGI
In short: (§4)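 Human tumor xenografts in mice. Drugs given orally, as single agents or combined with the PI3K inhibitor. Schedules were daily (QD) or every third day (Q3D) over 21 days. Tumor volume was measured by caliper as (L×W×W)/2. %TGI = 100×[1 − AUC(treatment/d)/AUC(vehicle/d)] from fitted growth curves, with group means. Tumor lysates were immunoblotted for pS6.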

DLD-1 [15] = assay: Antitumor activity against human DLD-1 cells xenografted in mouse assessed as tumor growth inhibition at 15 mg/kg, po administered once a day for 21 days in presence of 4-(2-(1H-indazol-4-yl)-6-((4-(methylsulfonyl)piperazin-1-yl)methyl)thieno[3,2-d]pyrimidin-4-yl)morpholine; format: functional; conditions: DLD-1, 504 h, time 21 day, read-out: TGI; in short: as §4
888-mel [16] = assay: Inhibition of ERK phosphorylation in human 888-mel cells incubated for 24 hrs by immunoblotting analysis; format: cell-based
888-mel [17] = assay: Upregulation of Bim level in human 888-mel cells preincubated with compound for 24 hrs followed by compound washout and measured after 2 hrs by immunoblotting analysis; format: functional, cell-based
A2058 [18] = assay: Antitumor activity against human A2058 cells harboring BRAF V600E/PTEN deletion mutant xenografted in mouse assessed as increase in BimL level at 15 mg/kg, po administered every third day for 21 days and measured after 8 hrs post dose by Western blot analysis; format: functional, organism-based; conditions: time 512.0 hrs
A2058 [19] = assay: (§5) Antitumor activity against human A2058 cells harboring BRAF V600E/PTEN deletion mutant xenografted in mouse assessed as suppression of ERK phosphorylation at 15 mg/kg, po administered every third day for 21 days and measured after 72 hrs post dose by Western blot analysis; format: functional, organism-based; conditions: time 576.0 hrs
A2058 [20] = assay: as §5, with “S6” for “ERK”, “dose in presence of 4-(2-(1H-indazol-4-yl)-6-((4-(methylsulfonyl)piperazin-1-yl)methyl)thieno[3,2-d]pyrimidin-4-yl)morpholine” for “dose”; format: functional, organism-based; conditions: time 576.0 hrs; in short: as §4
A2058 [21] = assay: Antitumor activity against human A2058 cells harboring BRAF V600E/PTEN deletion mutant xenografted in mouse assessed as decrease in tumor volume at 10 mg/kg, po administered once weekly for 21 days in presence of GDC-0980 by digital calipers analysis; format: functional, organism-based; conditions: time 21.0 day

Sequence of Tyrosine-protein kinase ABL1 (P00519 whole entry): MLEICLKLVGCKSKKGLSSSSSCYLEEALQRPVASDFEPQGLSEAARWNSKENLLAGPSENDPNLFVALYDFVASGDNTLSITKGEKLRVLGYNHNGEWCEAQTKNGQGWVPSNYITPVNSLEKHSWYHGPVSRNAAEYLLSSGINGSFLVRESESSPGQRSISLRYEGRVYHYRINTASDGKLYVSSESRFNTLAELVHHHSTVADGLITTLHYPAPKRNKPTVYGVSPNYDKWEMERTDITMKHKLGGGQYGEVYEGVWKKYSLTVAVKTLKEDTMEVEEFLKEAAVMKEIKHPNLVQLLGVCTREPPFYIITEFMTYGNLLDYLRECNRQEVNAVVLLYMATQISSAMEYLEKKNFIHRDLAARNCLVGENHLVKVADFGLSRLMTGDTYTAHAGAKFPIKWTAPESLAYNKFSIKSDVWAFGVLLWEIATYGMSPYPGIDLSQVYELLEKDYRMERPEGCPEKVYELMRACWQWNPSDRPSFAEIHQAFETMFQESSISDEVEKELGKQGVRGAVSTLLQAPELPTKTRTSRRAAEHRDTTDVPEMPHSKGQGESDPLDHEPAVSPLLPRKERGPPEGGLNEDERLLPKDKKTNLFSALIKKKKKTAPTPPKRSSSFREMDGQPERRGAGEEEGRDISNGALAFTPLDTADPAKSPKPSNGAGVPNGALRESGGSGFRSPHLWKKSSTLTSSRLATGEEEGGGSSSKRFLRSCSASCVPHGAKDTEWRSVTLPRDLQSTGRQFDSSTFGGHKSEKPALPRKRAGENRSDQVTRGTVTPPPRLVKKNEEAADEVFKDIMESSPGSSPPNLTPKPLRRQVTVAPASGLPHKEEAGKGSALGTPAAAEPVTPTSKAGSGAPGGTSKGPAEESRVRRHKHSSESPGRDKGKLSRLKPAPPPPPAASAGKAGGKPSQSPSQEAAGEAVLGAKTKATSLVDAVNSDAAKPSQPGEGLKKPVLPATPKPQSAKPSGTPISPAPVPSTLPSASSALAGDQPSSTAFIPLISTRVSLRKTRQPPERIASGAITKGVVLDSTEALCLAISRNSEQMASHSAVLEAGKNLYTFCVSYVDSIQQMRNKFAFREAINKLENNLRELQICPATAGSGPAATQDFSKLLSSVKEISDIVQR

O=C(c1ccc(F)c(F)c1Nc1ccc(I)cc1F)N1CC(O)([C@@H]2CCCCN2)C1 [COBIMETINIB]
IC50 [1]: > 10 µM | IC50 [2]: > 10 µM | IC50 [3]: > 10 µM | IC50 [4]: > 10 µM | IC50 [5]: > 10 µM | IC50 [6]: > 10 µM | inhibition in vivo at 2.5 mg/kg [7]: 7% | inhibition in vivo at 5 mg/kg [8]: 30% | inhibition in vivo at 2.5 mg/kg (HCT-116 [9]): 34% | inhibition in vivo at 5 mg/kg (HCT-116 [10]): 68.7% | inhibition in vivo at 10 mg/kg [11]: 61% | inhibition in vivo at 5 mg/kg (EBC-1): 7% | inhibition in vivo at 2.5 mg/kg (NCI-H460): 32% | inhibition in vivo at 10 mg/kg (MIA PaCa-2): 12% | Activity (A375.X1): Tde | Activity (888-mel [12]): 60% | Activity (MeWo): 60% | inhibition (888-mel [13]): Active | inhibition in vivo at 10 mg/kg (DLD-1 [14]): 72% | inhibition in vivo at 15 mg/kg (DLD-1 [15]): 69% | inhibition (888-mel [16]): Active | Activity (888-mel [17]): Active | Activity (A2058 [18]): Active | Activity (A2058 [19]): Active | Activity (A2058 [20]): Active | Activity (A2058 [21]): Active
